# pKi: −log10 of the molar value.
# Key:
# [1] = target: T1, hERG (KCNH2) (Homo sapiens, UniProt Q12809); experiment: Inhibition of [3H]-astemizole binding to human ERG at 10 uM after 2 hrs by liquid scintillation counting method relative to control; conditions: probe [3H]-astemizole
# [2] = Clearance in Wistar rat at 3 mg/kg, iv by LC/MS/MS analysis; assay type: ADME, organism-based; conditions: in vivo
# How it was run: (§1)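 Male Wistar rats (230 ± 15 g), fasted overnight, given 3 mg/kg IV via tail vein as a solution (0.6 mg/mL, 5 mL/kg) in NMP-based vehicles with acetate buffer pH 4.2. Serial plasma sampling (K2EDTA) from 0.008 to 24 h. Acetonitrile precipitation, then LC/MS/MS. Non-compartmental analysis per animal; mean of n=4.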
# [3] = target: T2, Cytochrome P450 1A2 (Homo sapiens, UniProt P05177); experiment: Inhibition of CYP1A2 in human liver microsomes at 5 to 25 uM using phenacetin as substrate preincubated for 5 mins with substrate followed by NADPH addition measured after 10 mins by LC-MS/MS analysis; assay type: ADME; conditions: microsomes, 10 min, 25 µM
# T2 sequence (P05177 whole entry): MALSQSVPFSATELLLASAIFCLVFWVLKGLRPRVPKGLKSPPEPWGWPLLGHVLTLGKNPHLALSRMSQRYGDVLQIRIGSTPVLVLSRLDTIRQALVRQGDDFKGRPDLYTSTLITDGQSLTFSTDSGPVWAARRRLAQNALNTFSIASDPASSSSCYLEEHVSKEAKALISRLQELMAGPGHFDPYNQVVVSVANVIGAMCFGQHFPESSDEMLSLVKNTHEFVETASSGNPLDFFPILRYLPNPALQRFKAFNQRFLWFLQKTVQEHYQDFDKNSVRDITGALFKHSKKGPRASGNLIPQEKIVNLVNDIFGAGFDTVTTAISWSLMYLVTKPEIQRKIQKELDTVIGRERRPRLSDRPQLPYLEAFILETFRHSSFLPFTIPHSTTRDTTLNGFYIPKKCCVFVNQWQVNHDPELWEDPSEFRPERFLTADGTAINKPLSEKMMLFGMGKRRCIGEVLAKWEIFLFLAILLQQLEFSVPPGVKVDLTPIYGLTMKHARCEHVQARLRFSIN
# [4] = target: Cytochrome P450 2D6 (Homo sapiens, UniProt P10635); experiment: Inhibition of CYP2D6 in human liver microsomes at 5 to 25 uM using dextromethorphan as substrate preincubated for 5 mins with substrate followed by NADPH addition measured after 10 mins by LC-MS/MS analysis; assay type: ADME; conditions: microsomes, 10 min, 25 µM
# Chain of Cytochrome P450 2D6 (P10635 whole entry): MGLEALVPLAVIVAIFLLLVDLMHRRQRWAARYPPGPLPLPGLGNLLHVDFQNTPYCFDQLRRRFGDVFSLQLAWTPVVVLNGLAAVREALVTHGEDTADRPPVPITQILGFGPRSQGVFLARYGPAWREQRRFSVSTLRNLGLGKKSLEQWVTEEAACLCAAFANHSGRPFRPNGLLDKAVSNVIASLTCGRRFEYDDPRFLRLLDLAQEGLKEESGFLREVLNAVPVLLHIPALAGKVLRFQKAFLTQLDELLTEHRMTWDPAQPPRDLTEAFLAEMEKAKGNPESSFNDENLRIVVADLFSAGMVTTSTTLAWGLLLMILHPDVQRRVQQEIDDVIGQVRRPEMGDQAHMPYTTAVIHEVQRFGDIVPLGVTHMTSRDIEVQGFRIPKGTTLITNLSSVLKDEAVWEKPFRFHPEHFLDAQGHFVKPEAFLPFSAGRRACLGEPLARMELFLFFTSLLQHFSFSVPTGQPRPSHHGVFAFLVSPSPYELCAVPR
# [5] = target: Cytochrome P450 3A (Homo sapiens, UniProt P08684+P20815+Q9HB55+P24462); experiment: Inhibition of CYP3A in human liver microsomes at 5 to 25 uM using testosterone as substrate preincubated for 5 mins with substrate followed by NADPH addition measured after 10 mins by LC-MS/MS analysis; assay type: ADME; conditions: microsomes, 10 min, 25 µM
# [6] = target: T3, Adenosine receptor A2a (Homo sapiens, UniProt P29274); experiment: Antagonist activity at human adenosine A2A receptor expressed in HEK293 cell membranes assessed as decrease in CGS-21680-induced cAMP level pretreated for 15 mins followed by agonist addition for 30 mins
# T3 sequence (P29274 whole entry): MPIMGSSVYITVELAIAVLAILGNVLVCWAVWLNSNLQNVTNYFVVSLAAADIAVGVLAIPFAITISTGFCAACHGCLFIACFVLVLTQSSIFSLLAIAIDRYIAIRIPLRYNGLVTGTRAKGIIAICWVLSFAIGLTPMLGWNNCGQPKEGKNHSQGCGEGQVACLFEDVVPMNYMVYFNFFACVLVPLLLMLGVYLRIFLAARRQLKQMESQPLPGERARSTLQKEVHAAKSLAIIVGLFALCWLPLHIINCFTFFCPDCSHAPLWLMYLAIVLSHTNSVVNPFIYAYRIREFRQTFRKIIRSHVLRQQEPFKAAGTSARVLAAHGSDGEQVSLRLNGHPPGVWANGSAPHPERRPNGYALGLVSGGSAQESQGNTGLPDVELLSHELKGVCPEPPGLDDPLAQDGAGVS
# [7] = target: T3, Adenosine receptor A2a; experiment: Displacement of [3H]ZM241385 from human adenosine A2A receptor expressed in HEK293 cell membranes measured after 90 mins
# How it was run: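 Competition binding on membranes from HEK-293 cells overexpressing human A1, A2A, A2B or A3, washed with ADA. Radioligands: [3H]-DPCPX 1 nM (A1), [3H]ZM241385 1 nM (A2A), [3H]-MRS-1754 1.6 nM (A2B), [3H]-HEMADO 2 nM (A3). Buffer was 50 mM Tris with EDTA and ADA; MgCl2 10 mM for A2A/A3; A2B at pH 6.5 with 5 mM MgCl2. Incubation 90 min at room temperature, then filtration. Nonspecific binding defined by NECA 100 μM. Ki values: mean of two experiments, triplicate points.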
# [8] = Equilibrium aqueous solubility of the compound at pH 7.4 after 4 hrs; assay type: physicochemical; conditions: aqueous medium
# [9] = target: Cytochrome P450 2C19 (Homo sapiens, UniProt P33261); experiment: Inhibition of CYP2C19 in human liver microsomes at 5 to 25 uM using (S)mephenytoin as substrate preincubated for 5 mins with substrate followed by NADPH addition measured after 40 mins by LC-MS/MS analysis; assay type: ADME; conditions: microsomes, 40 min, 25 µM
# Chain of Cytochrome P450 2C19 (P33261 whole entry): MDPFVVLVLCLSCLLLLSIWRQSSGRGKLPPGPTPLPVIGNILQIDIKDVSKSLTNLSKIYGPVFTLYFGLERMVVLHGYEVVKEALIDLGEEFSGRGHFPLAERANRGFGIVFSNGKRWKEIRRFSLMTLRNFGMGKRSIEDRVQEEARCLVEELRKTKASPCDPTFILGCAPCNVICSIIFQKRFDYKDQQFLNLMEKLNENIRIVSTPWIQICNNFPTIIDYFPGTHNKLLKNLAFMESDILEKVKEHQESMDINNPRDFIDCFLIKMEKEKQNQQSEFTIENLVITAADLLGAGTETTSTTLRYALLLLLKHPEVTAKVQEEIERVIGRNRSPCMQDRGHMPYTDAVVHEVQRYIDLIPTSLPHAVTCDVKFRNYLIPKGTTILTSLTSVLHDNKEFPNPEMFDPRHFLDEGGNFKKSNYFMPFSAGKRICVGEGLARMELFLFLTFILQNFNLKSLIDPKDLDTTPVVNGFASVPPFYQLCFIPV
# [10] = target: T4, Adenosine receptor A2b (Homo sapiens, UniProt P29275); experiment: Antagonist activity at human adenosine A2B receptor expressed in HEK293 cell membranes assessed as decrease in NECA/forskolin-induced cAMP level pretreated for 15 mins followed by agonist addition for 15 mins and subsequent forskolin stimulation measured after 30 mins; assay type: functional, cell-based
# T4 sequence (P29275 whole entry): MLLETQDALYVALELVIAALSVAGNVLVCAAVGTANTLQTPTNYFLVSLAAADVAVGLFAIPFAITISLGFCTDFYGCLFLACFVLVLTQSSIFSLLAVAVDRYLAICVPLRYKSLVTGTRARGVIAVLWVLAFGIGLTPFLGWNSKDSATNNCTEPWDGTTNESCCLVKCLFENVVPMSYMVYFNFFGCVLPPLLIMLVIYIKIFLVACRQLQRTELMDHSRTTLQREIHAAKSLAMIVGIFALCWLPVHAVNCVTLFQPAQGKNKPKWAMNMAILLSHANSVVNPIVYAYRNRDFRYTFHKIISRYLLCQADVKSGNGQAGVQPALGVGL
# [11] = Volume of distribution at steady state in Wistar rat at 3 mg/kg, iv by LC/MS/MS analysis; assay type: ADME, organism-based; conditions: in vivo, read-out: Vdss; how it was run: as §1
# [12] = target: T5, Adenosine receptor A3 (Homo sapiens, UniProt P0DMS8); experiment: Displacement of [3H]-HEMADO from human adenosine A3 receptor expressed in HEK293 cell membranes measured after 90 mins
# T5 sequence (P0DMS8 whole entry): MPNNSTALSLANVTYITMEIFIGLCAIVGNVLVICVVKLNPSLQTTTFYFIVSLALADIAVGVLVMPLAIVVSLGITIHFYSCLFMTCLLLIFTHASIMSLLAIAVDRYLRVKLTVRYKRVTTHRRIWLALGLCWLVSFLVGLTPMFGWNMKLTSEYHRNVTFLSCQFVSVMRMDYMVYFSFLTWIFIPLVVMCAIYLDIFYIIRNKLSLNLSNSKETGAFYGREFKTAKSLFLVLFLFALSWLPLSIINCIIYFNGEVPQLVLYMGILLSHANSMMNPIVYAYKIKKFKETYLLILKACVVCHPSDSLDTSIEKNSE
# [13] = target: T4, Adenosine receptor A2b; experiment: Displacement of [3H]-MRS-1754 from human adenosine A2B receptor expressed in HEK293 cell membranes measured after 90 mins
# [14] = target: CYP2C9 (Homo sapiens, UniProt P11712); experiment: Inhibition of CYP2C9 in human liver microsomes at 5 to 25 uM using diclofenac as substrate preincubated for 5 mins with substrate followed by NADPH addition measured after 10 mins by LC-MS/MS analysis; assay type: ADME; conditions: human liver microsomes, probe diclofenac
# Chain of CYP2C9 (P11712 whole entry): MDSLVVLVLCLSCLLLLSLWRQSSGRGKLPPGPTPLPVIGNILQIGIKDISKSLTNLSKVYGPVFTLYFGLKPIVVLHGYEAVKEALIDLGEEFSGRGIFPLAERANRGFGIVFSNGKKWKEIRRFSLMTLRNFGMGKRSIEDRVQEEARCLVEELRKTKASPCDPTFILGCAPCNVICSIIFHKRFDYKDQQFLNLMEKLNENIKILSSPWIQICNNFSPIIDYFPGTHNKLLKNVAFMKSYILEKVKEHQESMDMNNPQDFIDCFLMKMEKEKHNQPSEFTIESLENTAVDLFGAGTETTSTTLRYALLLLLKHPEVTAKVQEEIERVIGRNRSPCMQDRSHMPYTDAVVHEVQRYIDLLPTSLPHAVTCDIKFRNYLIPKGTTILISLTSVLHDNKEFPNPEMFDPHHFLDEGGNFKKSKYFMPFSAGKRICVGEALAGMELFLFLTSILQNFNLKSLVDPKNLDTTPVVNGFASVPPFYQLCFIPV
# [15] = target: T1, hERG (KCNH2); experiment: Inhibition of [3H]-astemizole binding to human ERG at 3 uM after 2 hrs by liquid scintillation counting method relative to control; conditions: probe [3H]-astemizole
# T1 sequence (Q12809 whole entry): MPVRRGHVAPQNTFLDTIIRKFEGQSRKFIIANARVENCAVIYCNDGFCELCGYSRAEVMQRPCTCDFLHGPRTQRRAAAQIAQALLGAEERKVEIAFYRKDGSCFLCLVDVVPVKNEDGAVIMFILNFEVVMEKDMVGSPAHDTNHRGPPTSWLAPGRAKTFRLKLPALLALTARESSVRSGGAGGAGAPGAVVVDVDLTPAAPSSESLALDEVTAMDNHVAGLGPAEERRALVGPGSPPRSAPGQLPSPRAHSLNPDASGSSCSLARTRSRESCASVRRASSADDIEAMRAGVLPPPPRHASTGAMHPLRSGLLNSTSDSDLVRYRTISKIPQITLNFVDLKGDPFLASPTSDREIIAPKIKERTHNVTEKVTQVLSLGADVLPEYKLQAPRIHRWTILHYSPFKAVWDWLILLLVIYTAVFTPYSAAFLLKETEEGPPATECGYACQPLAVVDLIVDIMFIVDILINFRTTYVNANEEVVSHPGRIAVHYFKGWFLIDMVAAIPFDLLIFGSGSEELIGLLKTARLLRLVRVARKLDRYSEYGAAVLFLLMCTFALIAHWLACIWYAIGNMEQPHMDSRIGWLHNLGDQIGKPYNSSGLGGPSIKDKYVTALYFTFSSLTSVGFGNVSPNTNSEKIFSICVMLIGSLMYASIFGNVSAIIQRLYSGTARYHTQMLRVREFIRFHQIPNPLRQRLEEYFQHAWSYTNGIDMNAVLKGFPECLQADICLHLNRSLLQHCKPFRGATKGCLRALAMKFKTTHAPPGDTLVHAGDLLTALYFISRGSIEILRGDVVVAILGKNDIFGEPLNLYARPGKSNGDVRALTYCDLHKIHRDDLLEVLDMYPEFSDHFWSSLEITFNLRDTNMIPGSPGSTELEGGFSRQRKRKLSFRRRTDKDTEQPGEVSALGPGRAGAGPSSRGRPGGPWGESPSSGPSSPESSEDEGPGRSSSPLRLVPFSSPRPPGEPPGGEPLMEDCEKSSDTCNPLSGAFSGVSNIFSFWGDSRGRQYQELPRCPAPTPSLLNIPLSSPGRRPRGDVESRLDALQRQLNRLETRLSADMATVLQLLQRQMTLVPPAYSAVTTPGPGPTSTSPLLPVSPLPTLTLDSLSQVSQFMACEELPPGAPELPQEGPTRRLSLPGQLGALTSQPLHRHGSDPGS
clearance [2],inhibition (INH) [3],inhibition (INH) [4],inhibition (INH) [5],pKi [6],pKi [7],solubility thermodynamic at 4 h [8],inhibition (INH) [9],pKi [10],Vd [11],pKi [12],pKi [13],IC50 at 10 min [14],SMILES,"inhibition at 2 h, 10 µM [1]","inhibition at 2 h, 3 µM [15]"
6.6 mL/min/kg,Not Active,Not Active,Not Active,8.19,8.47,< 6 µM,Not Active,5.70,2.1 L/kg,6.40,5.85,–,COc1cnc(N2CCOCC2)c2sc(NC(=O)C(C)(C)Oc3ccc(F)cc3)nc12,< 10%,–
37.2 mL/min/kg,–,–,–,9.70,8.68,1590 µM,–,6.19,6.1 L/kg,–,6.30,> 50 µM,CCN(CC)C1CCC(C)(C(=O)Nc2nc3c(OC)ccc(N4CCOCC4)c3s2)CC1 (stereo unspecified),13%,–
32 mL/min/kg,–,–,–,9.60,8.07,114 µM,–,5.70,1.5 L/kg,–,6.30,> 25 µM,COc1ccc(N2CCOCC2)c2sc(NC(=O)C3(C)CCC(C)(O)CC3)nc12 (stereo unspecified),–,–
10.2 mL/min/kg,Not Active,Not Active,Not Active,8.62,8.19,< 6 µM,Not Active,–,2.1 L/kg,6.30,5.30,–,COc1ccc(N2CCOCC2)c2sc(NC(=O)C(C)(C)Oc3ccc(F)c(F)c3)nc12,< 5%,< 5%
15 mL/min/kg,Not Active,Not Active,Not Active,8.38,7.89,< 6 µM,Not Active,–,1.4 L/kg,5.30,5.00,–,COc1ccc(N2CCOCC2)c2sc(NC(=O)C(C)(C)Oc3ccc(F)cc3)nc12,< 5%,< 5%

# — ChEMBL document CHEMBL4002602, “Design, Synthesis of Novel, Potent, Selective, Orally Bioavailable Adenosine A2A Receptor Antagonists and Their Biological Evaluation” (J Med Chem, 2017)
